Activity calls are given as the source filed them. The calls are words filed in the database; no cut-off is given here.
What was measured:
R2 [1] = assay: Growth inhibition of Chinese hamster R2 cells expressing empty vector control incubated for 96 hrs by CellTiter-blue cell viability assay; details: Cricetulus griseus, R2, 96 h
KB [2] = assay: Growth inhibition of human KB cells endogenously expressing RFC/FRalpha/PCFT incubated for 96 hrs by CellTiter-blue cell viability assay; type: functional, cell-based
[3] = Growth inhibition of Chinese hamster RT16 cells expressing human folate receptor alpha incubated for 96 hrs by CellTiter-blue cell viability assay; type: functional, cell-based; details: Cricetulus griseus, RT16, 96 h
KB [4] = assay: Growth inhibition of human KB cells endogenously expressing RFC/FRalpha/PCFT in presence of folic acid incubated for 96 hrs by CellTiter-blue cell viability assay; type: functional, cell-based
[5] = Growth inhibition of Chinese hamster RT16 cells expressing human folate receptor alpha incubated for 96 hrs in presence of folic acid by CellTiter-blue cell viability assay; type: functional, cell-based; details: Cricetulus griseus, RT16, 96 h
R2 [6] = assay: Growth inhibition of Chinese hamster R2 cells expressing human PCFT incubated for 96 hrs by CellTiter-blue cell viability assay; type: functional, cell-based, Cricetulus griseus; details: R2, 96 h
Summary of the method: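 R2/hPCFT4 CHO cells maintained beforehand in folate-free RPMI 1640 with dialyzed FBS, 25 nM LCV and G418. Assay: ~2500–5000 cells/well in folate-free RPMI 1640 (pH 7.2) with 25 nM LCV, 10% dialyzed FBS, antibiotics and L-glutamine, over a range of drug concentrations.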

[7] = Growth inhibition of Chinese hamster PC43-10 cells expressing reduced folate carrier incubated for 96 hrs by CellTiter-blue cell viability assay; type: functional, cell-based; details: Cricetulus griseus, PC43-10, 96 h
R2 [8] = assay: Growth inhibition of Chinese hamster R2 cells deficient in reduced folate carrier and human folate receptor alpha incubated for 96 hrs by CellTiter-blue cell viability assay; type: cell-based, Cricetulus griseus; details: R2, 96 h
IGROV-1 [9] = assay: Growth inhibition of human IGROV1 cells endogenously expressing RFC/FRalpha/PCFT incubated for 96 hrs by CellTiter-blue cell viability assay; type: functional, cell-based; details: IGROV-1, 96 h
IGROV-1 [10] = assay: Growth inhibition of human IGROV1 cells endogenously expressing RFC/FRalpha/PCFT in presence of folic acid incubated for 96 hrs by CellTiter-blue cell viability assay; type: functional, cell-based; details: IGROV-1, 96 h
[11] = molecular target: T1, Proton-coupled folate transporter (Homo sapiens, UniProt Q96NT5); assay: Inhibition of [3H]MTX transport at human PCFT expressed in Chinese hamster R2 cells at pH 6.8 by Dixon plot; type: cell-based
T1 sequence (Q96NT5 whole entry): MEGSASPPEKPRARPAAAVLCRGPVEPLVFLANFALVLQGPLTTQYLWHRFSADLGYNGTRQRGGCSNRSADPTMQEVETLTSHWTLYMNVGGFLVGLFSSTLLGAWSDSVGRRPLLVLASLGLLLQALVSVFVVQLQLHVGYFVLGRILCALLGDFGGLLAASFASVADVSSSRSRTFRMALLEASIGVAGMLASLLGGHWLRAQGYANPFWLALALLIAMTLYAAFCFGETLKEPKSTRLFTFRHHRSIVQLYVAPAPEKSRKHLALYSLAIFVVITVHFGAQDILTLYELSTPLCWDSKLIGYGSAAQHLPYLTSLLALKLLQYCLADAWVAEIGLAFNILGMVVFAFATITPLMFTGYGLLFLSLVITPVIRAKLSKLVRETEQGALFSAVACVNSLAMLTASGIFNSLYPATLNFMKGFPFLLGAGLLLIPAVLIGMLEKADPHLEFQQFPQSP
Summary of the method: (§1)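 R2/hPCFT4 CHO cells grown in spinner flasks, resuspended in HBS at pH 6.8 or MES-buffered saline at pH 5.5. Uptake quenched with ice-cold DPBS and normalized to protein. Mean ± SE, n=4–8.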

KB [12] = assay: Growth inhibition of human KB cells endogenously expressing RFC/FRalpha/PCFT in presence of 60 uM adenosine incubated for 96 hrs by CellTiter-blue cell viability assay; type: functional, cell-based
IGROV-1 [13] = assay: Growth inhibition of human IGROV1 cells endogenously expressing RFC/FRalpha/PCFT in presence of 10 uM thymidine incubated for 96 hrs by CellTiter-blue cell viability assay; type: functional, cell-based
KB [14] = assay: Growth inhibition of human KB cells endogenously expressing RFC/FRalpha/PCFT in presence of 320 uM 5-amino-4-imidazolecarboxamide incubated for 96 hrs by CellTiter-blue cell viability assay; type: functional, cell-based
KB [15] = assay: Growth inhibition of human KB cells endogenously expressing RFC/FRalpha/PCFT in presence of 50 nM leucovorin incubated for 96 hrs by CellTiter-blue cell viability assay; type: functional, cell-based
Summary of the method: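 KB cells in complete folate-free RPMI 1640 with 10% dialyzed FBS and LCV at 50 nM (versus the standard 2 nM), exposed to a range of antifolate concentrations for up to 96 h. Cell density read by CellTiter-blue fluorescence and normalized to drug-free cells. Representative data from experiments run in duplicate.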

IGROV-1 [16] = assay: Growth inhibition of human IGROV1 cells endogenously expressing RFC/FRalpha/PCFT in presence of 320 uM 5-amino-4-imidazolecarboxamide incubated for 96 hrs by CellTiter-blue cell viability assay; type: functional, cell-based
KB [17] = assay: Growth inhibition of human KB cells endogenously expressing RFC/FRalpha/PCFT in presence of 10 uM thymidine incubated for 96 hrs by CellTiter-blue cell viability assay; type: functional, cell-based
KB [18] = assay: Inhibition of colony formation of human KB cells endogenously expressing RFC/FRalpha/PCFT incubated for 14 days by methylene blue staining based clonogenicty assay; type: functional, cell-based; details: 336 h
IGROV-1 [19] = assay: Growth inhibition of human IGROV1 cells endogenously expressing RFC/FRalpha/PCFT in presence of 60 uM adenosine incubated for 96 hrs by CellTiter-blue cell viability assay; type: functional, cell-based
[20] = molecular target: Folate receptor alpha (Homo sapiens) (UniProt P15328); type: cell-based; details: CHO
[21] = molecular target: T1, Proton-coupled folate transporter; assay: Inhibition of [3H]MTX transport at human PCFT expressed in Chinese hamster R2 cells at pH 5.5 by Dixon plot; type: cell-based
Summary of the method: as §1

Sequence of Folate receptor alpha (Homo sapiens) (P15328 25-234 limits assumed): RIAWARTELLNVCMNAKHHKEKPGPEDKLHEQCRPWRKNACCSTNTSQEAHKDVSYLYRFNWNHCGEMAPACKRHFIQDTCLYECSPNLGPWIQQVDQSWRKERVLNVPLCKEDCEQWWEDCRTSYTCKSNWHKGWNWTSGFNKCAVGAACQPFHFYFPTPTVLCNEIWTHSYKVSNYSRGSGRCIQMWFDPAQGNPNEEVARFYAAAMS

**Q.** Which IC50 (R2 [1]) does the source give for `Nc1nc2[nH]c(CCC#Cc3ccsc3C(=O)N[C@@H](CCC(=O)O)C(=O)O)cc2c(=O)[nH]1` here?
**A.** Its IC50 is over 1000 nM.

**Q.** And the IC50 (KB [2])?
**A.** The IC50 was over 1000 nM.

**Q.** What about the IC50 [3] of the same molecule?
**A.** Its IC50 is over 1000 nM.

**Q.** And the IC50 (KB [4])?
**A.** The IC50 was over 1000 nM.

**Q.** What about the IC50 [5] of the same molecule?
**A.** The IC50 was over 1000 nM.

**Q.** And the IC50 (R2 [6])?
**A.** Its IC50 is over 1000 nM.

**Q.** And the IC50 [7]?
**A.** Its IC50 is over 1000 nM.

**Q.** What about the IC50 (R2 [8]) of the same molecule?
**A.** Its IC50 is over 1000 nM.

**Q.** With `Nc1nc2[nH]c(CCC#Cc3csc(C(=O)N[C@@H](CCC(=O)O)C(=O)O)c3)cc2c(=O)[nH]1` as the molecule, how does the IC50 (IGROV-1 [9]) read?
**A.** The IC50 was over 1000 nM.

**Q.** And the IC50 (IGROV-1 [10])?
**A.** Its IC50 is over 1000 nM.

**Q.** And the IC50 (R2 [1])?
**A.** The IC50 was over 1000 nM.

**Q.** And the IC50 (KB [2])?
**A.** The IC50 was over 1000 nM.

**Q.** What about the IC50 [3] of the same molecule?
**A.** The IC50 was 13.5 nM.

**Q.** And the IC50 (KB [4])?
**A.** The IC50 was over 1000 nM.

**Q.** What about the IC50 [5] of the same molecule?
**A.** Its IC50 is over 1000 nM.

**Q.** What about the IC50 (R2 [6]) of the same molecule?
**A.** Its IC50 is over 1000 nM.

**Q.** What about the IC50 [7] of the same molecule?
**A.** The IC50 was over 1000 nM.

**Q.** What about the IC50 (R2 [8]) of the same molecule?
**A.** The IC50 was over 1000 nM.

**Q.** Which results are given for `Nc1nc2[nH]c(CCC#Cc3sccc3C(=O)N[C@@H](CCC(=O)O)C(=O)O)cc2c(=O)[nH]1`?
**A.** IC50 (R2 [1]): > 1000 nM; IC50 (KB [2]): > 1000 nM; IC50 [3]: > 1000 nM; IC50 (KB [4]): > 1000 nM; IC50 [5]: > 1000 nM; IC50 (R2 [6]): > 1000 nM; IC50 [7]: > 1000 nM; IC50 (R2 [8]): > 1000 nM

**Q.** For `Nc1nc2[nH]c(CCCCc3csc(C(=O)N[C@@H](CCC(=O)O)C(=O)O)c3)cc2c(=O)[nH]1`, which Ki [11] is on record?
**A.** Its Ki is 28100 nM.

**Q.** And the IC50 (IGROV-1 [9])?
**A.** Its IC50 is 0.48 nM.

**Q.** And the IC50 (IGROV-1 [10])?
**A.** Its IC50 is over 1000 nM.

**Q.** And the “growth inhibition (GI)” value (KB [12])?
**A.** The value was “inactive”.

**Q.** And the IC50 (R2 [1])?
**A.** The IC50 was over 1000 nM.

**Q.** And the “growth inhibition (GI)” value (IGROV-1 [13])?
**A.** Its value is “Active”.

**Q.** And the “growth inhibition (GI)” value (KB [14])?
**A.** The value was “inactive”.

**Q.** What about the IC50 (KB [2]) of the same molecule?
**A.** Its IC50 is 0.17 nM.

**Q.** What about the IC50 (KB [15]) of the same molecule?
**A.** The IC50 was 3.4 nM.

**Q.** What about the “growth inhibition (GI)” value (IGROV-1 [16]) of the same molecule?
**A.** Its value is “inactive”.

**Q.** And the “growth inhibition (GI)” value (KB [17])?
**A.** Its value is “Active”.

**Q.** And the IC50 [3]?
**A.** The IC50 was 2.54 nM.

**Q.** And the IC50 (KB [18])?
**A.** The IC50 was 0.39 nM.

**Q.** What about the IC50 (KB [4]) of the same molecule?
**A.** The IC50 was over 1000 nM.

**Q.** What about the “growth inhibition (GI)” value (IGROV-1 [19]) of the same molecule?
**A.** The value was “inactive”.

**Q.** And the IC50 [5]?
**A.** Its IC50 is over 1000 nM.

**Q.** What about the IC50 (R2 [6]) of the same molecule?
**A.** Its IC50 is 41.5 nM.

**Q.** And the relative binding affinity (RBA) [20]?
**A.** Its relative binding affinity (RBA) is over 1.

**Q.** What about the Ki [21] of the same molecule?
**A.** The Ki was 390 nM.

**Q.** And the IC50 [7]?
**A.** Its IC50 is over 1000 nM.

**Q.** What about the IC50 (R2 [8]) of the same molecule?
**A.** The IC50 was over 1000 nM.

**Q.** For `Nc1nc2[nH]c(CCCc3ccc(C(=O)N[C@@H](CCC(=O)O)C(=O)O)s3)cc2c(=O)[nH]1`, which IC50 (IGROV-1 [10]) is on record?
**A.** The IC50 was over 1000 nM.

**Q.** And the IC50 (R2 [1])?
**A.** Its IC50 is 288 nM.

**Q.** And the IC50 (KB [4])?
**A.** The IC50 was over 1000 nM.

**Q.** What about the IC50 [5] of the same molecule?
**A.** The IC50 was over 1000 nM.

**Q.** And the IC50 [7]?
**A.** The IC50 was 101 nM.

**Q.** What does the source list for `Nc1nc2[nH]c(CCCCc3cscc3C(=O)N[C@@H](CCC(=O)O)C(=O)O)cc2c(=O)[nH]1`?
**A.** IC50 (IGROV-1 [9]): 103 nM; IC50 (IGROV-1 [10]): > 1000 nM; IC50 (R2 [1]): > 1000 nM; IC50 (KB [2]): 35.3 nM; IC50 [3]: 147 nM; IC50 (KB [4]): > 1000 nM; IC50 [5]: > 1000 nM; IC50 (R2 [6]): > 1000 nM; IC50 [7]: > 1000 nM; IC50 (R2 [8]): > 1000 nM

Reference: ChEMBL document CHEMBL2157949 (J Med Chem, 2012)
